Ba/F3 V617F tox: reduce viability of Ba/F3 cells dependent on JAK2V617F; hit rate 1.1% among 220,000; inhibition, % at 5.6 µM; Ba/F3 EpoR-JAK2V617F viability, ATP luminescence;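 active = inhibition above the campaign mean plus 3 SD over all tested compounds, cut at about 24% in these data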;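 note: cytokine-independent growth of Ba/F3 cells driven by EpoR plus mutant JAK2; 0% = DMSO-treated cells and 100% = JAK inhibitor I control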
b-catenin transl: beta-catenin nuclear translocation modulation. AID 1665. nuclear translocation activity, % at 5 µM. hit rate 0.3% among 190,000. HeLa beta-catenin nuclear translocation, immunofluorescence imaging;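 active = nuclear translocation activity above 50% at 5 µM, with a well cell count of 50 or more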;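 note: per-cell ratio of nuclear to cytoplasmic median beta-catenin stain intensity; plate controls were DMSO negative control for no effect and GSK-3 inhibitor IX positive control for full effect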
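Test system: human HeLa cells, native beta-catenin. Compound dosing: 5 µM primary single dose, 0.1% DMSO, 0.02–20 µM confirmation series. Incubation: compound exposure 24 h at 37°C. Detection: beta-catenin immunostaining with DAPI counterstain, 20x imaging, 6 fields/well. Read-out basis: Nuclear/cytoplasmic beta-catenin signal ratio, % activation.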
APP 5UTR inh: APP translation inhibition; inhibition, % at 2 µM; hit rate 0.82% among 190,000; AID 1285; SH-SY5Y APP 5'UTR-luciferase reporter, luminescence;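 active = inhibition above a set limit, derived from the sample mean plus 3 SD, cut at about 45% in these data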
BaF3 tox: counter-screen for JAK2V617F inhibitors: parental Ba/F3 viability inhibitors. CellTiter-Glo ATP luminescence. inhibition, % at 5.6 µM. hit rate 1.1% among 220,000. AID 1486;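 active = inhibition above a per-campaign cutoff, the mean inhibition of all tested compounds plus 3 SD, cut at about 27% in these data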;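 note: 0% = DMSO wells and 100% = JAK Inhibitor I control wells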
MT stabilize HCS: microtubule stabilizers in HeLa cells; hit rate 0.83% among 200,000; % tubulin-high responders, % at 10 µM; HeLa tubulin immunostaining HCS, 24 h; share of cells brighter than vehicle mean+2SD;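 active = plate Z-score above 3 for both tubulin-high and condensed-nucleus cell shares, with cell loss under 80%, at 10 µM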;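 note: anti alpha tubulin signal scored within the nucleus-defined area of each cell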
Lmaj promast: reduces viability of Leishmania major promastigotes; resazurin fluorescence viability; inhibition, % at 10 µM; hit rate 9% among 200,000; in the data active = inhibition above about 50%;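 note: promastigotes grown with compound for 44 hours at 28 °C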
Active calls of the source: *; · = not tested or not shown. Sampled rows, rich in hits. Any-hit rate of the full collection: about 9.6%.

SMILES | Ba/F3 V617F tox | b-catenin transl | APP 5UTR inh | BaF3 tox | MT stabilize HCS | Lmaj promast
CC(C)Oc1cccc(C(=O)Nc2ccc(CN3CCOCC3)cc2)c1 | -1 | -3 | -11 | 6 | 4 | 79*
Cc1nnc(SCCOc2ccccc2)s1 | -2 | -3 | -7 | 4 | 2 | -3
COC(=O)c1cccc(Nc2ncnc3ccc(C)cc23)c1 | -4 | · | -8 | 5 | 2 | 51*
COc1cc(C(=O)OCC(=O)NCCN2C(=O)CSC2=O)ccc1OCc1c(C)noc1C | 3 | -1 | -1 | 4 | 9 | -1
O=C(NC1CCCCC1)C(c1ccc2ncccc2c1)N(Cc1ccc2c(c1)OCO2)C(=O)c1cccs1 (centres undefined) | -3 | · | 14 | 0 | 1 | 88*
Cc1ccc(OCCn2c(=O)n(C)c3ccccc32)cc1 | -3 | 0 | -118 | 6 | 3 | 6
Cc1ccc(C(NC(=O)NC(C)c2ccccc2)C(Cl)(Cl)Cl)cc1F (centres undefined) | -1 | 0 | -1 | 4 | 9 | 30
Cc1ccc(-n2c(=O)[nH]c3c(C(N)=O)nc(CC(C)C)nc32)cc1 | 3 | · | -13 | 5 | 4 | 70*
Cc1c(NC(=S)/C=C2\N(C)c3ccccc3C2(C)C)c(=O)n(-c2ccccc2)n1C | 8 | 1 | 8 | 50* | 2 | 47
COc1cccc2[nH]c3c(N4CCC(C)CC4)ncnc3c12 | 1 | -2 | -42 | 10 | 3 | 94*
Cc1ccc(C(=O)c2coc3c2C(=O)C(=O)c2ccccc2-3)cc1 | 4 | · | -51 | 8 | 1 | 100*
S=C(Nc1ccc(Cl)cc1)N1CCN(C2CCCCC2)CC1 | 23 | 0 | -10 | 36* | 2 | 81*
CCOc1ccc(-c2nc(C#N)c(NCc3ccco3)o2)cc1 | -4 | -1 | -13 | 0 | 2 | -11
Cc1cccc(-n2ncc3c(NCc4ccco4)ncnc32)c1 | -1 | 45 | -49 | 4 | 28* | -4
CC1=C(C(=O)OCc2ccc(C)cc2)C(c2ccc(O)c([N+](=O)[O-])c2)NC(=O)N1 (centres undefined) | -6 | -3 | -2 | -2 | 4 | -1
COc1ccc(C(=O)C2CCCN(Cc3cnc(N4CCOCC4)s3)C2)c(OC)c1 (centres undefined) | -1 | 1 | 25 | 0 | 4 | 84*
O=C(Cc1ccc([N+](=O)[O-])cc1)N1CCCc2ccccc21 | 1 | 0 | -32 | 4 | 4 | 13
C/C(=N\N=c1/scc(C)n1Cc1ccco1)c1cccc([N+](=O)[O-])c1 | 0 | -1 | -26 | 4 | 5 | -6
CCN(C)c1ccc(/C=N\n2nnnc2N)cc1 | 6 | · | -42 | 10 | 25* | -2
COc1ccc2cc(CN(CC3CCCO3)S(=O)(=O)c3ccccc3Cl)c(=O)[nH]c2c1 (centres undefined) | -1 | · | 5 | 9 | 2 | 7
COc1ccc(C(=O)NCc2ccc(C)cc2)cc1S(=O)(=O)N1CCCc2ccccc21 | 0 | · | -1 | 2 | 3 | 99*
Cc1ccc(NC(=O)CSc2ncn(-c3ccccc3)n2)cc1C | 0 | -1 | -4 | 6 | 4 | 97*
Cc1cc(C)nc(N2CCCC(C(=O)NCCC3=CCCCC3)C2)n1 (centres undefined) | -2 | 0 | 17 | -1 | 7 | -5
CC1=C(C(=O)Nc2cccnc2)C(c2cccnc2)n2nc(-c3cccs3)nc2N1 (centres undefined) | 0 | 1 | 0 | 3 | 6 | 84*
CC1CCCC(NC(=S)Nc2cccc(S(=O)(=O)N(C)C)c2)C1C (centres undefined) | 1 | 0 | 13 | 2 | 2 | 33
SMILES | Ba/F3 V617F tox | b-catenin transl | APP 5UTR inh | BaF3 tox | MT stabilize HCS | Lmaj promast
O=C(COc1ccc(C(=S)N2CCC(Cc3ccccc3)CC2)cc1)N1CCOCC1 | -1 | -4 | 2 | 2 | 2 | -1
CC(=O)c1c(C)n(C)c2ccc(OC(=O)c3ccc([N+](=O)[O-])cc3)cc12 | -2 | 0 | -12 | 4 | 1 | -4
Cc1ccc(Nc2nc(N)c([N+](=O)[O-])c(NCc3ccco3)n2)cc1C | -3 | 5 | -50 | 2 | 6 | 70*
Cc1ccc(NC(=S)NNC(=O)c2ccccc2OC(F)F)cc1 | 26* | 1 | -14 | 41* | 45* | -1
COc1cccc(NC(=S)N2CCN(C(c3ccccc3)c3ccccc3)CC2)c1 | -2 | 0 | -12 | 0 | 4 | 11
COc1ccccc1N1CCN(C(=S)Nc2cccc(C)c2)CC1 | -6 | 6 | -16 | 3 | 8.7* | 1
